A selection: hits, their analogues and other compounds. The true share with any hit is near 2.1%.
IMP-1 inh – inhibitors of Pseudomonas aeruginosa IMP-1 metallo-beta-lactamase | purified IMP-1, nitrocefin hydrolysis, epi-absorbance fluorescence | inhibition, % at 5.6 µM | 290,000 compounds, 0.45% hits | AID 1556;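 active means inhibition above the mean plus 3 SD of all compounds in the same screening run, cut at about 4.5% in these data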
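system = purified recombinant IMP-1 beta-lactamase | amount = 0.2 nM IMP-1, as dispensed | medium = HEPES buffer pH 7.1 with ZnSO4 and Brij 35 | times = 25 °C, 15 min preincubation, 25 min reaction | detection = plate fluorescence quenching by hydrolysis product, ex 480/em 530 nm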
NS3 helicase inh – blocks Hepatitis C virus NS3 helicase unwinding; 290,000 compounds, 0.56% hits; inhibition, % at 10.9 µM; NS3 helicase DNA unwinding, Cy5 molecular beacon fluorescence;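 active means inhibition above the mean of all tested compounds plus 3 SD, set per campaign, cut at about 35% in these data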
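Compound dosing – single dose, 10.9 µM nominal final, DMSO 0.8% final · System – NS3 helicase fragment of HCV · Buffer or medium – MOPS pH 6.5, MgCl2, DTT, Tween20, BSA · Signal – Cy5 beacon fluorescence read at start and 1 h · Also added – annealed dual-labelled DNA beacon duplex, ATP-started · Schedule – 1 h at 25 °C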
VIM-2 inh – blocks Pseudomonas aeruginosa VIM-2 metallo-beta-lactamase; inhibition, % at 5.6 µM; AID 1527; 290,000 compounds, 0.89% hits; purified VIM-2, nitrocefin hydrolysis, epi-absorbance fluorescence;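 active means inhibition above the mean of all tested compounds plus 3 SD, cutoff set per screening run, cut at about 7.5% in these data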;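 further: red hydrolysis product quenches plate fluorescence so inhibitors raise well fluorescence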
SUMO HTRF inh – inhibitors of human SUMOylation (UBC9). HTRF SUMOylation assay, SAE1/SAE2 + UBC9, in vitro. inhibition, % at 35 µM. 290,000 compounds, 0.36% hits; in the data active means inhibition above about 50%, passing the limit was not always enough
Target sequence (P63279 whole entry, looked up): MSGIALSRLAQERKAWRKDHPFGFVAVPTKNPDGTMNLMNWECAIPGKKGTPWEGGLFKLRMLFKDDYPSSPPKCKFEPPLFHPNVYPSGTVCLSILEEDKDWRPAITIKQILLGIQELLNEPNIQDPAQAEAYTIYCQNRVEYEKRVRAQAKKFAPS
DNA FID counter-1 – displaces DNA intercalator in HCV helicase counter-screen; DNA fluorescent intercalator displacement, fluorescence; inhibition, % at 7.9 µM; 290,000 compounds, 0.17% hits; AID 1845;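 further: higher means more ethidium bromide displaced from hairpin DNA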
NS3 hel confirm – confirmation of Hepatitis C virus NS3 helicase inhibitors; 1,600 compounds, 31% hits; inhibition, % at 10.9 µM; shares compounds with NS3 helicase inh; NS3 helicase DNA unwinding, Cy5 molecular beacon fluorescence;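 active means inhibition above the mean of all tested compounds plus 3 SD, cutoff set per campaign, cut at about 36% in these data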
DNA FID counter-2 – displaces DNA intercalator in HCV helicase counter-screen; inhibition, % at 7.9 µM; shares compounds with NS3 helicase inh; DNA fluorescent intercalator displacement, fluorescence; 1,600 compounds, 4% hits;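 further: higher means more displacement of ethidium bromide from the DNA hairpin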
FID counter DR – displaces fluorescent intercalator from DNA, HCV helicase counter-screen; shares compounds with NS3 helicase inh; fluorescent intercalator displacement from DNA, fluorescence; IC50, µM; 120 tested, under 10 active; AID 2172; call rule not given here
Of the large screens only hits and unclear results are named; the others gave an inactive call (follow-up assays come after a bar, where shown). Unless noted, no stated cut-off is given here; in the data, active means inhibition above about 37%; inactive means the rest.

Cn1nc(C(C)(C)C)cc1C(=O)NCc1ccc2c(c1)OCO2	none
CC(=O)NN1C(=O)/C(=C/c2ccc(C(C)C)cc2)SC1=S	none
NS(=O)(=O)c1ccc(CCNS(=O)(=O)Cc2ccc(Cl)cc2)cc1	none
CC1(C)Cc2c(C#N)c(NCCc3ccccc3)nc(-c3ccco3)c2CO1	NS3 helicase inh 40 | NS3 hel confirm 63 | DNA FID counter-2 inactive | FID counter DR inactive
Cc1ccc2cc(C3CC(c4ccco4)=NN3C(=O)CCCC(=O)O)c(Cl)nc2c1 (stereo not given)	NS3 helicase inh 51 | NS3 hel confirm inactive | DNA FID counter-2 inactive
CC1(C)Oc2ccc(C(=O)N/N=C/c3ccc(O)cc3)cc2NC1=O	none
CC(C)(C)c1cc(CN(CCO)CCO)c(O)c(C(C)(C)C)c1	none
O=C(Nc1cccc2nsnc12)c1ccc(-c2cccc(Cl)c2)o1	NS3 helicase inh 40, SUMO HTRF inh 60 | NS3 hel confirm inactive | DNA FID counter-2 inactive
CCOC(=O)c1ccc(N(C(=O)CNC(=O)c2ccco2)C(C(=O)NCC2CCCO2)c2ccc(OC)c(OC)c2)cc1 (stereo not given)	NS3 helicase inh 51 | NS3 hel confirm inactive | DNA FID counter-2 inactive
O=C1CCN(S(=O)(=O)c2ccc(Cl)cc2)N1	none
CN(CC(=O)NCc1ccco1)S(=O)(=O)c1ccc(F)cc1	none
COc1ccc(/C=c2\s/c(=C/C(=O)c3ccc(C)cc3)[nH]c2=O)cc1OC	NS3 helicase inh 59 | NS3 hel confirm inactive | DNA FID counter-2 inactive
CCCCOc1ccc(C2C(C(=O)c3ccc(C)o3)=C(O)C(=O)N2Cc2ccco2)cc1 (stereo not given)	NS3 helicase inh 69 | NS3 hel confirm 135 | DNA FID counter-2 inactive | FID counter DR inactive
Cc1cccn2c(=O)c3cc(C(=O)NC4CCCC4)c(=N)n(C4CCCCC4)c3nc12	NS3 helicase inh 40 | NS3 hel confirm inactive | DNA FID counter-2 inactive
Cc1ccc(/C(O)=C2/C(=O)C(=O)N(c3ccccn3)C2c2ccc([N+](=O)[O-])cc2)cc1 (stereo not given)	NS3 helicase inh 36 | NS3 hel confirm inactive | DNA FID counter-2 inactive
CCC(Sc1nc2ncccc2[nH]1)C(=O)N1CCOCC1 (stereo not given)	none
Cc1sc2c(c1C)C(O)=C(C(=O)Nc1ccccc1)S(=O)(=O)N2C	IMP-1 inh 4.6, NS3 helicase inh 44 | NS3 hel confirm 60 | DNA FID counter-2 inactive
Cc1cc(/C=C2\Cc3ccccc3C2=O)c(C)n1-c1ccccc1	NS3 helicase inh 39 | NS3 hel confirm inactive | DNA FID counter-2 inactive
COc1ccc(/C=C2\SC(=S)N(CCC(=O)Nc3cccc(C(=O)O)c3)C2=O)cc1	NS3 helicase inh 39 | NS3 hel confirm 52 | DNA FID counter-2 inactive
CCOC(=O)/C=c1\s/c(=C(\C#N)C(=O)OCC)n(-c2ccccc2)c1=O	NS3 helicase inh 57 | NS3 hel confirm inactive | DNA FID counter-2 inactive
Cc1[nH]c2ccccc2c1N=Nc1ccccc1C(=O)O	NS3 helicase inh 44 | NS3 hel confirm inactive | DNA FID counter-2 inactive
CCc1nc2ccccc2n1CCc1ccccc1	none
COc1ccc(CNC(=O)CN(C(=O)c2csnn2)c2ccccc2F)cc1	none
COc1ccccc1N1CCN(C2CCCN(C(=O)c3cc(C4CC4)on3)C2)CC1 (stereo not given)	none
CO/N=C/c1ccc(N2CCN(C(=O)c3ccc(F)cc3)CC2)c([N+](=O)[O-])c1	NS3 helicase inh 40 | NS3 hel confirm inactive | DNA FID counter-2 inactive
CCOc1ccc(N(CC(=O)NCc2ccc(F)cc2)C(=O)c2ccco2)cc1	none
Cc1c(C(=O)N(C)CCCCN2CCOCC2)oc2c(F)cccc12	none
O=C(CSc1ccc(Br)c2cccc(Cl)c12)Nc1ccc(S(=O)(=O)Nc2nccs2)cc1	NS3 helicase inh 38 | NS3 hel confirm 38 | DNA FID counter-2 inactive
Cc1ccc(C(=O)c2c(C)oc3c2C(=O)C(=O)c2ccccc2-3)cc1	NS3 helicase inh 36, SUMO HTRF inh 92 | NS3 hel confirm inactive | DNA FID counter-2 inactive
CC1CCN(CCCNC(=O)c2n[nH]c(=O)c3ccccc23)CC1	none
OCc1cc(Br)ccc1OCc1nc2ccccc2s1	NS3 helicase inh 38 | NS3 hel confirm inactive | DNA FID counter-2 inactive
O=C(CCc1nc2ccccc2c(=O)[nH]1)OCC(=O)N1CCc2ccccc21	NS3 helicase inh 70 | NS3 hel confirm inactive | DNA FID counter-2 inactive
Cc1ccc(C(=O)C2=C(O)C(=O)N(Cc3ccco3)C2c2ccc(N(C)C)cc2)o1 (stereo not given)	NS3 helicase inh 98 | NS3 hel confirm inactive | DNA FID counter-2 inactive
O=C(NCCCN1CCCCCC1)c1ccc2c(Cl)c3c(nc2c1)CCCC3	none
CCC(C)c1c(O)nc(SCC(=O)Nc2ccccc2)[nH]c1=O (stereo not given)	none
O=C1CC(=O)c2c1cccc2[N+](=O)[O-]	NS3 helicase inh 37 | NS3 hel confirm 90 | DNA FID counter-2 inactive
COc1cccc2oc3ccc(C#Cc4ccccn4)cc3c(=O)c12	none
CCCCC(=O)NC1(C(F)(F)F)NC(=O)N(Cc2ccccc2)C1=O (stereo not given)	none
O=C1CC(c2ccc(Cl)cc2)CC(=O)C1CS(=O)(=O)c1ccccc1 (stereo not given)	NS3 helicase inh 36 | NS3 hel confirm 70 | DNA FID counter-2 inactive
Cc1nc2ccccc2n1CCN1CCOCC1	none
Nc1c(C=C2C=CC(=O)C=C2)c(=O)nc2sc(CC(=O)N3CCCCC3)nn12	none (no result: SUMO HTRF inh)
Cc1cccc2c(N)c3c(nc12)CCCC3 (tested in a mixture with another compound)	none
COc1ccc2c(c1)O/C(=C\c1ccco1)C2=O	NS3 helicase inh 44 | NS3 hel confirm inactive | DNA FID counter-2 inactive
CCOc1ccc(/C(O)=C2/C(=O)C(=O)N(c3nc(C)c(C)s3)C2c2ccco2)cc1 (stereo not given)	IMP-1 inh 5.5, NS3 helicase inh 51 | NS3 hel confirm 55 | DNA FID counter-2 inactive | FID counter DR inactive
Nc1ccc(C(=O)N/N=C/c2cn(Cc3cccc(F)c3)c3ccccc23)cc1	none
COc1ccc(C2CC(=O)C(CS(=O)(=O)c3ccccc3)C(=O)C2)cc1 (stereo not given)	NS3 helicase inh 43 | NS3 hel confirm inactive | DNA FID counter-2 inactive

Screening data from PubChem BioAssay.
